Here are results for 20 molecules from ChEMBL document CHEMBL1123137 (J Med Chem, 1985).

A word on the pKa: it is the negative logarithm of the acid dissociation constant. Read a high pKa as a group that holds its proton tightly.

Series [1] in a line: HPLC capacity factor (k'). In kind it is ADME.
Series [2] can be described thus: Ionisation constant (pKa). The class given is physicochemical.
For a further series, the target named is Albumin (Bos taurus, UniProt P02769). As to the kind of experiment: Serum albumin binding. Particulars: cattle. The method in brief:
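Affinity for bovine serum albumin measured by Hummel–Dreyer method adapted for HPLC. Samples of BSA (0.25–2 g/dL) with 25 μM analogue in 0.1 M NaH2PO4, pH 7.4, were applied to an Aquapore OH-100 column equilibrated with 25 μM analogue in the same buffer. Effluent absorbance was read at 254 nm. Duplicate estimates were made at each of two BSA concentrations, usually 1 and 2 g/dL.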

For series [3], the target named is Adenosine receptor A2a (Canis lupus familiaris) (UniProt P11617). The series can be described thus: Molar potency ratio was evaluated.
Chain of Adenosine receptor A2a (Canis lupus familiaris) (P11617 whole entry, looked up): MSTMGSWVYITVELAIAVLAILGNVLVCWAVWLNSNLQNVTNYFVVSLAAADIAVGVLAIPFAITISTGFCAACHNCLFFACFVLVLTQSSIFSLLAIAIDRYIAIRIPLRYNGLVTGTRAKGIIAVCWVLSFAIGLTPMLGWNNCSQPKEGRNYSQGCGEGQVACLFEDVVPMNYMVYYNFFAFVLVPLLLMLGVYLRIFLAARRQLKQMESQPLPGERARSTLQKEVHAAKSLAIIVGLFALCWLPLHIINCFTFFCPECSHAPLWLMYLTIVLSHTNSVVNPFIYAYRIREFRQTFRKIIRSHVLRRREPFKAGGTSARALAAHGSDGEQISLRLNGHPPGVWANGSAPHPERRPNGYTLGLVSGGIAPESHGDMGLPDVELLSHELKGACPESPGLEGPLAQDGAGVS
A short description of series [4]: Molar potency ratio was evaluated at 27 uM.
Series [5] is described as follows: Molar potency ratio was evaluated at 50 uM.
A short description of series [6]: Maximum increase in coronary flow (percent) of N6-modified adenosines at 27 uM.
Series [7] in a line: Molar potency ratio was evaluated at 18 uM.
A short description of series [8]: Molar potency ratio was evaluated at 107 uM.
The nature of series [9]: Molar potency ratio was evaluated at 35 uM.
Series [10] in a line: Molar potency ratio was evaluated at 47 uM.
Series [11] in a line: Molar potency ratio was evaluated at 37 uM.
A short description of series [12]: Molar potency ratio was evaluated at 61 uM.
Series [13] in a line: Molar potency ratio was evaluated at 46 uM.

Chain of Albumin (P02769 whole entry): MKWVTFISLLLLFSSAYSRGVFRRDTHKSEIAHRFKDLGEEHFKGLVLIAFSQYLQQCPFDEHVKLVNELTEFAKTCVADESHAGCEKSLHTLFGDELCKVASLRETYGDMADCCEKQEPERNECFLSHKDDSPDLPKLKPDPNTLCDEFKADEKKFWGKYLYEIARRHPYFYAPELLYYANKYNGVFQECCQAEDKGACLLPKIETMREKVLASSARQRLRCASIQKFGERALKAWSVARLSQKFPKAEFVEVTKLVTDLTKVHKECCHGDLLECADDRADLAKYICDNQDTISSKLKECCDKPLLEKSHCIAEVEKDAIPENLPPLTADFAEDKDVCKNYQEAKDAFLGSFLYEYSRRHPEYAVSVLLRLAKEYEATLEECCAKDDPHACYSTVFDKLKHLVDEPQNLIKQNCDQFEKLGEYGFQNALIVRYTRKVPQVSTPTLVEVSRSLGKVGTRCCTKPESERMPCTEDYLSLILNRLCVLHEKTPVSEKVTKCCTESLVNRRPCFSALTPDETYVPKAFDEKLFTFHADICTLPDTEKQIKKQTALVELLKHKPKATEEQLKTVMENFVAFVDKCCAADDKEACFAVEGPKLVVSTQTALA

As for `CCC(CC)Nc1ncnc2c1ncn2C1O[C@H](CO)[C@@H](O)[C@H]1O` (stereo partly specified), in series [1], the “k'” value was 1.64. The pKa in series [2] worked out at 3.3. At Albumin, this molecule yielded an Amount bound of 0.78 M/g. Also, in [3], the MPR worked out at 4.
As to `OC[C@H]1OC(n2cnc3c(NC45C[C@H]6C[C@@H](C4)C[C@@H](C5)C6)ncnc32)[C@H](O)[C@@H]1O` (stereo partly specified), the “k'” value in series [1] was 19.6. The MPR in series [4] came to 0.
Consider `CC(C)(CCc1ccccc1)Nc1ncnc2c1ncn2C1O[C@H](CO)[C@@H](O)[C@H]1O` (stereo partly specified), for which, in series [1], the “k'” value was 18.7. Besides, in series [5], the MPR turned out to be 4%.
As for `CC(C)(Nc1ncnc2c1ncn2C1O[C@H](CO)[C@@H](O)[C@H]1O)c1ccccc1` (stereo partly specified), the “k'” value in [1] was determined as 4.45. The molecule also showed a max coronary flow increase in series [6] of 7%.
Consider `OC[C@H]1O[C@@H](n2cnc3c(NCCc4ccccc4)ncnc32)[C@H](O)[C@@H]1O`, for which the “k'” value in series [1] was 1.77. The pKa in [2] is 3.6. Moreover, in series [3], the MPR stood at 2.
On to `OC[C@H]1OC(n2cnc3c(NC4C5C[C@H]6C[C@@H](C5)C[C@@H]4C6)ncnc32)[C@H](O)[C@@H]1O` (stereo partly specified), for which, in series [1], the “k'” value stood at 12.2. The MPR in series [7] stood at 0.
As for `OC[C@H]1OC(n2cnc3c(OCCc4ccccc4)ncnc32)[C@H](O)[C@@H]1O` (stereo partly specified), the MPR in [8] was determined as 9%. Moreover, the “k'” value in [1] stood at 2.36.
In the case of `CC(C)(C)Nc1ncnc2c1ncn2C1O[C@H](CO)[C@@H](O)[C@H]1O` (stereo partly specified), the “k'” value in series [1] stood at 2.44. Besides, the MPR in [9] turned out to be 7%.
For the molecule `CCC(C)(C)Nc1ncnc2c1ncn2C1O[C@H](CO)[C@@H](O)[C@H]1O` (stereo partly specified), in series [1], the “k'” value is 4.28. Further, the MPR in [10] was determined as 12%.
Turning to `CC1(C)C2CCC(CNc3ncnc4c3ncn4C3O[C@H](CO)[C@@H](O)[C@H]3O)C1C2` (stereo partly specified), the MPR in series [11] worked out at 8%. In series [1], the “k'” value is listed as 21.
In the case of `OC[C@H]1OC(n2cnc3c(NC(c4ccccc4)c4ccccc4)ncnc32)[C@H](O)[C@@H]1O` (stereo partly specified), in [1], the “k'” value was determined as 6.11. Also, the MPR in series [12] was 27%.
Consider `CC[C@H](C)Nc1ncnc2c1ncn2C1O[C@H](CO)[C@@H](O)[C@H]1O` (single isomer, unassigned), for which the “k'” value in series [1] is recorded as 0.96. Also, on Albumin, the Amount bound came out at 0.53 M/g. Besides, the MPR in [3] was found to be 2.6.
As for `CC1(Nc2ncnc3c2ncn3C2O[C@H](CO)[C@@H](O)[C@H]2O)CCCCC1` (stereo partly specified), in series [1], the “k'” value worked out at 9.29. The MPR in series [13] came to 5%.
For `C[C@@H](Nc1ncnc2c1ncn2[C@@H]1O[C@H](CO)[C@@H](O)[C@H]1O)c1ccccc1`, the “k'” value in [1] was 1.64. In addition, the pKa in [2] was 3.3. Moreover, in series [3], the MPR turned out to be 0.52.
Turning to `OC[C@H]1O[C@@H](n2cnc3c(NC4CCCCCCC4)ncnc32)[C@H](O)[C@@H]1O`, in [11], the MPR was found to be 12%. The “k'” value in series [1] turned out to be 8.8. This molecule also showed an Amount bound at Albumin of 10.1 M/g.
Take `CC(C)C(Nc1ncnc2c1ncn2C1O[C@H](CO)[C@@H](O)[C@H]1O)C(C)C` (stereo partly specified): in series [1], the “k'” value is 1. This molecule gave an Amount bound at Albumin of 2.97 M/g. In [3], the MPR was 0.75.
Regarding `CC[C@@H](C)Nc1ncnc2c1ncn2[C@@H]1O[C@H](CO)[C@@H](O)[C@H]1O`, in series [1], the “k'” value is listed as 0.89. The same molecule gave a pKa in [2] of 3.7. This molecule also registered an Amount bound at Albumin of 0.36 M/g. Moreover, the MPR in series [3] stood at 0.88.
Turning to `CC(C)Nc1ncnc2c1ncn2[C@@H]1O[C@H](CO)[C@@H](O)[C@H]1O`, the “k'” value in [1] was found to be 0.54. In addition, the Amount bound on Albumin worked out at 0.41 M/g. Moreover, the MPR in series [3] was determined as 0.71.
Consider `C[C@H](Cc1ccccc1)Nc1ncnc2c1ncn2[C@@H]1O[C@H](CO)[C@@H](O)[C@H]1O` [(R)-PIA], for which the “k'” value in series [1] is recorded as 2.57. The pKa in series [2] is 3.4.
Consider `CC(C)CNc1ncnc2c1ncn2C1O[C@H](CO)[C@@H](O)[C@H]1O` (stereo partly specified), for which the “k'” value in [1] worked out at 1. Also, the Amount bound at Albumin came to 0.74 M/g. Also, the MPR in [3] is 0.75.
